Assay outcomes (PubChem)
PLCg1 inh = PLC-gamma1 (human) inhibition, primary screen; purified PLC-gamma1, fluorogenic substrate, fluorescence; 370,000 compounds, 0.84% hits; AID 720700; inhibition, % at 12.2 µM; P19174
ADAM17 inh = inhibits human ADAM17; P78536; recombinant ADAM17, EDANS/DABCYL FRET peptide cleavage; inhibition, % at 6.95 µM; 370,000 compounds, 0.83% hits; AID 720648;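 active means inhibition above the mean of compounds lying between control limits plus 3 SD, set per campaign, cut at about 8.5% in these data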
Target sequence (P78536 215-824 limits assumed): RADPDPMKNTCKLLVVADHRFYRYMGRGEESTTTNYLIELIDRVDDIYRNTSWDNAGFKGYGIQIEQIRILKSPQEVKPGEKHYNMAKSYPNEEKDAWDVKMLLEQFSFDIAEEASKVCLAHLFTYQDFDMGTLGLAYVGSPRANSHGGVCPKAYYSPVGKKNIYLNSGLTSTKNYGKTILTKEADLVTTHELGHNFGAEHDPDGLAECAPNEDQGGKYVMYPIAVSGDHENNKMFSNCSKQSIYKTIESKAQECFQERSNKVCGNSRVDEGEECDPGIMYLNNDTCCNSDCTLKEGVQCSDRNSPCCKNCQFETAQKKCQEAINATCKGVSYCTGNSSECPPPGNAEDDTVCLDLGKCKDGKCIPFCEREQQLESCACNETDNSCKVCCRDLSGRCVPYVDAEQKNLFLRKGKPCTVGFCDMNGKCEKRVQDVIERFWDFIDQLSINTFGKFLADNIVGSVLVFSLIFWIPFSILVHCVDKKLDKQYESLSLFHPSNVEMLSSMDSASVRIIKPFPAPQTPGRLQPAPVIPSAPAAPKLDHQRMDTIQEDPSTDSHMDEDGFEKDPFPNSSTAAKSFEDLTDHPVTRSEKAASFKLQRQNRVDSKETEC
PLC-beta3 inh = blocks human PLC-beta3 enzyme activity. inhibition, % at 12.2 µM. Q01970. 370,000 compounds, 0.18% hits. Purified PLC-beta3, fluorogenic substrate, fluorescence. AID 720704; in the data active means inhibition above about 11%
DDE Tn7 FP inh = disrupts Tn7 cyclic peptide binding to fibrin D-Dimer-E complex; FP displacement of FITC-Tn7 peptide from fibrin DD(E); 0% = median of compound wells per plate; AID 720508; 370,000 compounds, 0.13% hits; inhibition, % at 8.3 µM;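 active means inhibition above the mean of compounds falling within the control limits plus 3 SD of them, cut at about 14% in these data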
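System: human fibrin DD(E); quantity: Fibrin-DD(E) at 2 µM final; also added: fluorescent Tn7 probe at 0.1 µM; compound dosing: single nominal test concentration of 8.3 µM per compound; schedule: 10 min preincubation, 3 h with tracer, room temperature; detection: fluorescence polarization of the labelled Tn7 tracer; repeats: one replicate per compound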
ADAM10 inh = inhibits human ADAM10. O14672. recombinant ADAM10, EDANS/DABCYL FRET peptide cleavage, 3 h. inhibition, % at 7 µM. 370,000 compounds, 0.62% hits;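 active means inhibition above a per-campaign cutoff equal to the mean of compounds falling between control-based bounds plus 3 SD, cut at about 20% in these data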
Tn6 DDE FP = inhibitors of Tn6 peptide binding to human fibrin DD(E); Fibrin DD(E) TRITC-Tn6 fluorescence polarization displacement; 370,000 compounds, 0.21% hits; inhibition, % at 8.3 µM;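 active means inhibition above a per-campaign cutoff: mean of compounds within control limits plus 3 SD, cut at about 15% in these data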
PLCg1 ctr = inhibits human PLC-gamma1 in PLC-beta3 counter-screen. shares compounds with PLCg1 inh. purified PLC-gamma1, fluorogenic substrate, fluorescence. inhibition, % at 12.3 µM. 3,300 compounds, 3.1% hits. AID 743258
PLCbeta3 conf = human PLC-beta3 inhibition, confirmation; shares compounds with PLCg1 inh; purified PLC-beta3, fluorogenic substrate fluorescence; inhibition, % at 12.3 µM; 3,300 compounds, 1% hits; in the data active means inhibition above about 11%
Each line names hits and unclear results; the compound was inactive in the other large screens (follow-up assays come after a bar, where shown). In the library only some 2.3% were active in any assay of this set; here they are far more common. Unless noted, no stated cut-off is given here; in the data, active means inhibition above about 9.5%; inactive means the rest.

Cc1ccc(S(=O)(=O)N2CCC(C(=O)Nc3nnc(C4CCCC4)s3)CC2)cc1	PLCg1 inh 15 | PLCg1 ctr inactive | PLCbeta3 conf inactive
Cc1ccc(S(=O)(=O)N2CCC(C(=O)N3Cc4ccccc4C3)CC2)cc1	PLCg1 inh 10 | PLCg1 ctr inactive | PLCbeta3 conf inactive
COC(=O)c1ccc(COC(=O)CNC(=O)c2ccc(-c3ccccc3)cc2)cc1	none
Cc1[nH]c2ccccc2c1C(=O)C(=O)N1CCN(c2ccccc2Cl)CC1	none
Cc1ccc(CN2CCN(/N=C/c3ccc(C(F)(F)F)cc3)CC2)cc1	PLCg1 inh 10 | PLCg1 ctr inactive | PLCbeta3 conf inactive
Cc1ccc(NC(=O)Cn2nnc(-c3ccncc3)n2)cc1C	none
CC1=C(C(=O)N(C)C)CC(CC(=O)NCC2CCCCC2)C(=O)N1CCC1=CCCCC1 (centres undefined)	PLCg1 inh 11 | PLCg1 ctr inactive | PLCbeta3 conf inactive
COc1ccc(-c2coc3c(C(=O)NC4CCCCC4)cccc23)c(C)c1	none
Cc1ccc(S(=O)(=O)N2CCCC2c2cccc3[nH]cc(C)c23)cc1 (centres undefined)	none
O=C(NNC(=O)c1ccncc1)Nc1ccc(N=Nc2ccccc2)cc1	PLCg1 inh 12 | PLCg1 ctr inactive | PLCbeta3 conf inactive
CC(C)(C)c1ccc(OCC(O)CN2CCN(C(=O)c3ccccc3)CC2)cc1 (centres undefined)	PLCg1 inh 14 | PLCg1 ctr inactive | PLCbeta3 conf inactive
COc1ccccc1C(CCNCc1ccc(N(C)C)cc1)c1ccc(OC(C)C)cc1 (centres undefined)	PLCg1 inh 10 | PLCg1 ctr inactive | PLCbeta3 conf inactive
CC[n+]1ccccc1/C=C/c1ccc(N(C)C)cc1	none
CCOc1ccc(C(=O)NCCC2=CCCCC2)cc1OCC	PLCg1 inh 11 | PLCg1 ctr inactive | PLCbeta3 conf inactive
Cc1ccc(-n2cc(C(=O)c3cc(Cl)ccc3O)cc(C#N)c2=O)cc1	none
O=C(Nc1cccc(Cl)c1)c1csc(COCCO)n1	PLCg1 inh 10.0 | PLCg1 ctr inactive | PLCbeta3 conf inactive
C/C(C=NNC(=O)CSc1nnc(-c2ccc(Cl)cc2)n1-c1ccccc1)=C\c1ccccc1	none
CCC[C@H]1[C@@H](NC(=O)C2CCCCC2)CC[C@@]23CCCN2C(=O)CCC[C@@H]13	none
CCC1C(=O)N(C)CCc2ccccc21 (centres undefined)	PLCg1 inh 12 | PLCg1 ctr inactive | PLCbeta3 conf inactive
O=C(COC(=O)c1ccccc1[N+](=O)[O-])Nc1cc(S(=O)(=O)N2CCOCC2)ccc1N1CCCC1	PLCg1 inh 12 | PLCg1 ctr inactive | PLCbeta3 conf inactive
COC(=O)c1cccc(NC(=O)CN2CCN(c3ccc(OC)cc3)CC2)c1	PLCg1 inh 13 | PLCg1 ctr inactive | PLCbeta3 conf inactive
CC(=O)Nc1ccc(NC(=O)CCCSc2nc3ccccc3[nH]2)cc1	PLCg1 inh 13 | PLCg1 ctr inactive | PLCbeta3 conf inactive
Nc1nccc2c1ncn2C1OC(CO)C(O)C1O (centres undefined)	PLCg1 inh 12, PLC-beta3 inh 12 | PLCg1 ctr inactive | PLCbeta3 conf inactive
O=C(NCc1cc(C(F)(F)F)cc(C(F)(F)F)c1)C1CC(c2c(Cl)cccc2Cl)=NO1 (centres undefined)	none
Cc1csc(Nc2nc(N)c(C(=O)Nc3ccccc3)o2)n1	PLCg1 inh 14, PLC-beta3 inh 11 | PLCg1 ctr inactive | PLCbeta3 conf inactive
CCC[C@H]1[C@@H](N(C)Cc2ccccc2)CC[C@@]23CCCN2C(=O)CCC[C@@H]13	none
C[C@@H]1[C@H](O)[C@@H](C)/C=C/C=C/C=C/C=C/C=C/C=C/C=C/[C@H](OC2O[C@H](C)[C@@H](O)[C@H](N)[C@@H]2O)C[C@@H]2O[C@](O)(C[C@@H](O)C[C@@H](O)[C@H](O)CC[C@@H](O)C[C@@H](O)CC(=O)O[C@H]1C)C[C@H](O)[C@H]2C(=O)O (some centres undefined)	none
COc1cc(NS(=O)(=O)c2ccc(NC(=S)NC(=O)COc3ccccc3OC)cc2)nc(OC)n1	PLCg1 inh 14 | PLCg1 ctr inactive | PLCbeta3 conf inactive
C=CCN1C(=O)[C@@H](CC(=O)N2CCN(C(=O)C3CC3)CC2)[C@]2(C(=O)OCC)CCCCC/C=C/12	none
CCC[C@H]1[C@@H](O)CC[C@@]23CCCN2C(=O)CCC[C@@H]13	none
COC(=O)C1CN(Cc2ccc(Cl)cc2)CCS(=O)(=O)N1Cc1cn(Cc2ccc(C)cc2)nn1 (centres undefined)	none
O=C(CSc1nc2ccccc2[nH]1)NCc1ccccc1	PLCg1 inh 14 | PLCg1 ctr inactive | PLCbeta3 conf inactive
CCN(CC)CCCNC(=O)C1CCC(=O)N(c2ccc(OC)cc2)C1c1ccc(F)cc1 (centres undefined)	PLCg1 inh 12 | PLCg1 ctr inactive | PLCbeta3 conf inactive
CCc1ccc(-c2cc(C)no2)cc1S(=O)(=O)Nc1ccccn1	none
O=C(NCc1ccccc1)c1onc(CSc2ccc(F)c(F)c2)c1C(=O)NCc1ccccc1	PLC-beta3 inh 11 | PLCg1 ctr inactive | PLCbeta3 conf inactive
CCCCNS(=O)(=O)/C=C/c1ccccc1CNC(=O)OC(C)(C)C	none
Nc1ncnc2c1ncn2C1O[C@H](CO)[C@@H](O)[C@@H]1O (some centres undefined)	none
O=C(CSc1nc2[nH]ncc2c(=O)[nH]1)NCc1ccc(F)cc1	PLCg1 inh 12 | PLCg1 ctr inactive | PLCbeta3 conf inactive
O=C(NC(NC(=S)Nc1cccc(C(=O)O)c1)C(Cl)(Cl)Cl)OCc1ccccc1 (centres undefined)	none
COCCCNC(=O)C[C@H]1C[C@@]2(C(=O)OC)C(=C[C@H](C3CCCC3)O[C@@H]2C)N(CCC2=CCCCC2)C1=O	none
O=C(CCCN1C(=O)/C(=C/c2ccccc2Cl)SC1=S)NNC(=O)c1ccccc1	none
CC(C)CN1C(=O)[C@@]2(CC(=O)N(C)C2c2ccccc2)c2cc(-n3cc(CCc4ccccc4)nn3)ccc21 (some centres undefined)	PLCg1 inh 10 | PLCg1 ctr inactive | PLCbeta3 conf inactive
NC(=O)CC(NC(=O)Cc1cccc2ccccc12)c1ccc(NC2CCC2)c([N+](=O)[O-])c1 (centres undefined)	PLCg1 inh 10 | PLCg1 ctr inactive | PLCbeta3 conf inactive
Cc1cc(C)cc(OC(C)CCN2CCC(C(O)(c3ccccc3)c3ccccc3)CC2)c1 (centres undefined)	none
CCOc1ccccc1Nc1nc(N)nc(CN(C)C2CCCCC2)n1	PLC-beta3 inh 12 | PLCg1 ctr inactive | PLCbeta3 conf inactive
FC(F)(F)c1ccc2nc(CNc3nc(N4CCOCC4)nc4c3ncn4-c3ccsc3)[nH]c2c1	none
COC(=O)C1CN(Cc2ccc(C)cc2)CCS(=O)(=O)N1Cc1cn(Cc2ccc(OC)cc2)nn1 (centres undefined)	none
CC(C)(C)S(=O)N1Cc2cc(C(=O)NCc3ccc4c(c3)OCO4)nc(-c3cccc(-c4cc5ccccc5o4)c3)c2[C@@H]1CCO (some centres undefined)	none
